Assay outcomes as filed in PubChem.
Rows were chosen to be rich in hits. Some 1.8% of all compounds tested hit in one or more screens of this group.
Autophagy mod – autophagy modulation, high-content screen. AID 463193. calls only at 10 µM (by protocol). MEF GFP-LC3 puncta imaging; test concentration mostly 10 µM. 190,000 compounds, 0.98% hits;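 active = percentage of spot-positive cells more than 3 SD above its plate mean, without a fluorescence outlier flag or 80% toxicity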
TNAP inh hiacc – TNAP (human) inhibition, high acceptor | P05186 | purified TNAP, CDP-star luminescence, 1 M DEA | inhibition, % at 20 µM | 200,000 compounds, 0.03% hits;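 active = over 50% inhibition of tissue-nonspecific alkaline phosphatase at 20 µM in the single-dose screen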
TNAP inh no acc – blocks human TNAP activity with no phosphate acceptor present; P05186; purified TNAP, CDP-star luminescence, 30 min; inhibition, % at 20 µM; 200,000 compounds, 0.26% hits;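 active = tissue-nonspecific alkaline phosphatase inhibition above about 50% at 20 µM in the single-dose screen, limit read from the data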
Insulin prom up – MIN6 insulin promoter up-regulation; MIN6 insulin promoter-GFP reporter, high-content imaging; hits give high values; z-score at 5 µM; 190,000 compounds, 0.3% hits; AID 1625;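 active = z-score above 3 at 5 µM with at least 500 cells counted in the well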
p47phox inh – p47phox (human) inhibition; P14598; p47phox/p22phox peptide binding, fluorescence polarization, 2 h; inhibition, % at 24.7 µM; 220,000 compounds, 0.53% hits;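 active = inhibition above about 30%, limit read from the data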
Target sequence (P14598 whole entry, looked up): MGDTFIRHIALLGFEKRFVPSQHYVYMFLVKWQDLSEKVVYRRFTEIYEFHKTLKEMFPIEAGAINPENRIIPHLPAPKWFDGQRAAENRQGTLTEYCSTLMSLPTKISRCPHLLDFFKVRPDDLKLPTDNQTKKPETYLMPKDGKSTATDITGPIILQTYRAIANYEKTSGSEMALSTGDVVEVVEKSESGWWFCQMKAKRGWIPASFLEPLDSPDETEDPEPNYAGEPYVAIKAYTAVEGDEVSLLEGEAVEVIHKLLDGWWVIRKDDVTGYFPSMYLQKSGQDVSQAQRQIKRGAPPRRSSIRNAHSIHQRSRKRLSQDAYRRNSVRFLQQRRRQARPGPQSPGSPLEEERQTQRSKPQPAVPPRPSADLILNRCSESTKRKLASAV
TNAP act hiacc – increases human TNAP activity under high phosphate acceptor concentration | 200,000 tested, under 10 active | activation factor at 20 µM | AID 1136 | P05186 | purified TNAP, CDP-star luminescence, 1 M DEA, 30 min; hits give high values; 0 = EDTA background, 1 = DMSO-only activity;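 active = activation factor at least 2 at 20 µM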
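Test system – human TNAP · Doses – 20 µM single point · Incubation – 30 min, room temperature · Signal – luminescent substrate turnover signal · Read-out basis – activation factor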
Of the large screens only hits and unclear results are named; the others gave an inactive call.

CN(C)CCOc1ncnc2c1oc1ccccc12	none
COc1ccc(-c2ccnc(-c3ccc(O)cc3)n2)cc1	none
CC(C)OC(=O)/C(=C\c1cccnc1)NC(=O)c1ccccc1	Autophagy mod active
N#Cc1c(NC(=O)c2ccccc2)sc2c1CCCCC2	none (no result: Insulin prom up)
C=CCn1c(C)cc(C(=O)COC(=O)c2ccc3c(c2)NC(=O)CS3)c1C	none
CCOC(=O)N1CCC(NC(=O)c2cc(C(=O)Nc3ccc(OC)c(OC)c3)ccc2CO)CC1	Insulin prom up 3.42
CCn1c(C)c(C(C)=O)c(N2CCN(c3ccccc3)CC2)nc1=S	none
Cc1ccc(-c2nc(N=Nc3ccc(O)cc3)n[nH]2)cc1	TNAP inh no acc 68
CCOC(=O)c1sc(NC(=O)c2sccc2C)cc1C	Insulin prom up 3.1
CC(/C=N/NC(=O)c1sc(N)nc1C)=C\c1ccccc1	none
COc1ccc(N=C2O/C(=C/c3sc(=S)n(CC4CCCO4)c3O)N=C2C#N)cc1 (stereo unspecified)	p47phox inh 42 (no result: Autophagy mod, TNAP inh hiacc, TNAP inh no acc, TNAP act hiacc)
Cc1cccc(OCCNc2nc3c(c(=O)n(C)c(=O)n3C)n2C)c1	Insulin prom up 4.2
O=C(Nc1ccc(Nc2ccncc2)cc1)c1ccc(Nc2ccnc3ccc([N+](=O)[O-])cc23)cc1	p47phox inh 46 (no result: Autophagy mod, TNAP inh hiacc, TNAP inh no acc, TNAP act hiacc)
CCC(C)[C@@H](N)C(=O)N/N=C/c1cccc2nccnc12 (stereo partly specified)	none (no result: Autophagy mod, TNAP inh hiacc, TNAP inh no acc, TNAP act hiacc)
Cc1cc(N=Cc2c(O)n(-c3ccc4c(c3)OCO4)c(=O)c3ccccc23)ccn1	none
COc1cc(/C=C2\SC(=S)N(Nc3ccccc3)C2=O)ccc1O	TNAP inh hiacc 55
CN(C)S(=O)(=O)c1cccc(-c2nn(-c3ccccc3)cc2/C=C(\C#N)c2nc3ccccc3[nH]2)c1	none
COC(=O)c1ccc(NC(=O)Nc2ccc(F)cc2F)cc1	Autophagy mod active
COc1cc(/C=C2/SC(=S)N(CC3CCCO3)C2=O)ccc1O (stereo unspecified)	TNAP inh hiacc 56
Cn1ccnc1C(=O)c1cc(SCC(=O)N2CCOCC2)nc2ccccc12	none
CC(C)(C)C(=O)/C(=C\c1ccc([N+](=O)[O-])cc1)n1cncn1	Autophagy mod active (no result: Insulin prom up)
COc1ccc(O)c(-c2cc(-c3cccs3)[nH]n2)c1	none
CCN(CCNC(=O)C1CCN(Cc2nc(-c3ccc(Cl)cc3)oc2C)CC1)c1ccccc1	Autophagy mod active
COc1ccc(C2=NN(c3ccccc3)C(=O)/C2=C\c2ccc(O)c(OC)c2)cc1	TNAP inh no acc 50
CCCCNC(=O)c1cc2n(n1)C(C(F)(F)F)CC(c1ccccc1)N2 (stereo unspecified)	p47phox inh 57 (no result: Insulin prom up)
O=c1[nH]c(SCCOc2cccc3ccccc23)nc2ccccc12	Autophagy mod active
CCOc1ccccc1NC(=O)N1CCCC(c2nc(-c3ccc(C)o3)no2)C1 (stereo unspecified)	none
COc1cc(NC(=O)Cn2ncc(Cl)c(Cl)c2=O)c(C)cc1[N+](=O)[O-]	Autophagy mod active, Insulin prom up inconclusive
COc1cccc(C(=O)Nc2sc(C(C)C)cc2C(N)=O)c1OC	none (no result: Autophagy mod, TNAP inh hiacc, TNAP inh no acc, TNAP act hiacc)
COCCNc1nc2c(c(=O)n(C)c(=O)n2C)n1Cc1cccc(C)c1	none (no result: Insulin prom up)
CC(C)(C)NC(=O)CN(C(=O)C(=O)Nc1ccc2c(c1)OCCO2)C(C)(C)C	none
O=C1C2C3C=CC(C3)C2C(=O)N1CCc1ccccc1 (stereo unspecified)	Insulin prom up 3.3
CC1Cc2nc(SCC(=O)N3CCc4ccccc43)n(C)c(=O)c2S1 (stereo unspecified)	p47phox inh 34
CCS(=O)(=O)N1Cc2ccccc2CC1C(=O)OCC(=O)Nc1ccc(C)cc1 (stereo unspecified)	Insulin prom up 5
Cc1cccc(CSc2cccc3cccnc23)c1	Autophagy mod active (no result: Insulin prom up)
COC(=O)c1ccc2c(=O)n(-c3ccccc3F)c(=S)[nH]c2c1	none
CC[n+]1ccccc1/C=C/c1ccc(N(C)C)cc1	Insulin prom up inconclusive
O=C(Nc1cccnc1)c1ccc(-c2ccc(Cl)cc2)o1	Autophagy mod active
COC(=O)c1ccc(C2C(C#N)=C(C)NC3=C2C(=O)CC(C)(C)C3)cc1 (stereo unspecified)	none
Cc1ccccc1OCC(=O)OC1CCN(C)CC1	Insulin prom up 8.6
Cc1ccc(NC(=O)c2cc(-c3ccc(C)o3)nc3ccccc23)cc1	none
CN1CCN(CCCNC(=O)c2ccc3c(c2)N(Cc2ccccc2)CCS3)CC1	none
CCOc1ccc(-c2nc(CN3CCCCC3CCn3cccn3)c(C)o2)cc1 (stereo unspecified)	none (no result: Autophagy mod, TNAP inh hiacc, TNAP inh no acc, TNAP act hiacc)
O=C(CCC1CCCN(c2ncccn2)C1)NCc1ccc(F)c(F)c1 (stereo unspecified)	none
O=C(CN1C(=O)/C(=C2\SC(=S)N(C3CCS(=O)(=O)C3)C2=O)c2ccccc21)Nc1ccc(F)cc1 (stereo unspecified)	none (no result: Autophagy mod, TNAP inh hiacc, TNAP inh no acc, Insulin prom up, TNAP act hiacc)
CS(=O)(=O)ON=C1CCN(S(=O)(=O)c2ccccc2)CC1	Insulin prom up 3.5
Cc1nnnn1CC(=O)Nc1ccccc1[N+](=O)[O-]	none (no result: Insulin prom up)
Cc1ccc(O)c(C(=O)c2cnn(C(=O)COc3ccccc3C#N)c2)c1	p47phox inh 32 (no result: Autophagy mod, TNAP inh hiacc, TNAP inh no acc, TNAP act hiacc)
N#C/C(=C\c1cn(-c2ccccc2)nc1-c1cc2ccccc2o1)c1nc2ccccc2[nH]1	Autophagy mod active
Cc1ccc(NCC(=O)Nc2ccc(Br)cc2)cc1F	none
CN(C)c1ccc(/C=C/C(=O)c2cc(Cl)ccc2O)cc1	p47phox inh 79 (no result: Autophagy mod, TNAP inh hiacc, TNAP inh no acc, TNAP act hiacc)
COc1ccc(OCC(=O)Nc2ccc(S(=O)(=O)Nc3cc(C)nc(C)n3)cc2)cc1	Insulin prom up 3.1
CC1COc2c(N3CCN(C)CC3)c(F)cc3c(=O)c(C(=O)O)cn1c23 (stereo unspecified)	none (no result: Autophagy mod, TNAP inh hiacc, TNAP inh no acc, Insulin prom up, TNAP act hiacc)
CC1Cn2c(nc(=O)c3c2NCN(CCc2ccccc2)C3)S1 (stereo unspecified)	none
COC(=O)c1ccc(NS(=O)(=O)c2cccc3cccnc23)cc1	p47phox inh 49
Cc1[nH]n(-c2cccc3ccccc23)c(=O)c1/C=N/NC(=O)c1cccc([N+](=O)[O-])c1	TNAP inh no acc 51.2
COc1cc(C(=O)NCCN2CCCC2)cc(OC)c1OC	Autophagy mod active
Cc1ccc(-n2c(C)nc3c(cnn3-c3ccc(F)cc3)c2=O)cc1C	Autophagy mod active
COc1ccc(N(CC(=O)NCc2ccccc2)C(=O)Cn2nnc(-c3ccccc3F)n2)cc1OC	none (no result: p47phox inh)
N/C(=N\c1nc2c(c(=O)[nH]1)CCC2)Nc1ccccc1	none
Clc1ccc(/C=N/Nc2nc(Cl)nc3ccccc23)cc1	p47phox inh 70
COc1cccc(NC(C)C(=O)Nc2cc([N+](=O)[O-])ccc2Cl)c1 (stereo unspecified)	none
O=C(NCCCN1CCN(CCCNC(=O)c2ccc(F)cc2)CC1)c1ccc(F)cc1	none (no result: Insulin prom up)
CCOc1ccc(NC(=O)c2ccc(NC(=O)c3cn4c5c(c(N6CCN(C)CC6)c(F)cc5c3=O)OCC4C)cc2)cc1 (stereo unspecified)	p47phox inh 82
CNS(=O)(=O)c1c(C)cc(C)c(N(C)S(=O)(=O)c2ccccc2)c1C	none
